Screening results from PubChem BioAssay.
A selection: hits, their analogues and other compounds. The true share with any hit is near 3.3%.
PRMT1 inh: inhibitors of human PRMT1; Q99873; recombinant PRMT1, activity-based probe fluorescence polarization; inhibition, % at 2.79 µM; hit rate 1.3% among 370,000;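 active means inhibition above about 21% made by adding two undisclosed values, limit read from the data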
TDP2 inh: TDP2 (human) inhibition, absorbance primary screen; recombinant TDP2, T5PNP hydrolysis, p-nitrophenol absorbance 415 nm; inhibition, % at 12.8 µM; hit rate 0.34% among 370,000;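 active means inhibition above the mean of all tested compounds plus 3 SD, set per campaign, cut at about 25% in these data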;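 further: 0% = DMSO with enzyme and 100% = buffer with substrate but no TDP2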
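Evaluation: % inhibition relative to enzyme-containing and enzyme-free wells. Material: recombinant human TDP2. Benchmarks: enzyme-free and DMSO wells. Timing: enzyme reaction with compound for 2 h at 37 °C. Compound dosing: 12.8 µM only. Measured by: p-Nitrophenol epi absorbance. Reagent: T5PNP substrate at 5 mM, a TopII-DNA adduct mimic. Replication: single well per compound.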
LEDGF integ inh: blocks HIV-1 LEDGF/p75-dependent DNA integration. TR-FRET IN-LEDGF/p75 DNA integration, Eu/Cy5. inhibition, % at 3.7 µM. hit rate 0.64% among 370,000. AID 743269;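 active means inhibition above the screen-wide mean plus 3 SD, cut at about 13% in these data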;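 further: signal is the Cy5 over europium emission ratio at 671 and 618 nm; 0% = plate median of compound wells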
SIAE primary: inhibitors of human sialic acid acetylesterase SIAE | Q9HAT2 | SIAE FP-Rh probe binding, fluorescence polarization | inhibition, % at 9.66 µM | hit rate 0.69% among 370,000 | AID 1053197;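 active means inhibition above a cutoff: mean of compounds within the control limits plus 3 SD of those, cut at about 17% in these data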;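 further: 0% = plate median of compound wells and 100% = probe without SIAE protein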
MBD2 DNA inh: blocks human MBD2 binding to methylated DNA; Q9UBB5; TR-FRET, MBD2 binding to methylated oligonucleotide; inhibition, % at 4.4 µM; hit rate 0.31% among 370,000; AID 686964; in the data active means inhibition above about 13%
Target sequence (Q9UBB5 whole entry, looked up): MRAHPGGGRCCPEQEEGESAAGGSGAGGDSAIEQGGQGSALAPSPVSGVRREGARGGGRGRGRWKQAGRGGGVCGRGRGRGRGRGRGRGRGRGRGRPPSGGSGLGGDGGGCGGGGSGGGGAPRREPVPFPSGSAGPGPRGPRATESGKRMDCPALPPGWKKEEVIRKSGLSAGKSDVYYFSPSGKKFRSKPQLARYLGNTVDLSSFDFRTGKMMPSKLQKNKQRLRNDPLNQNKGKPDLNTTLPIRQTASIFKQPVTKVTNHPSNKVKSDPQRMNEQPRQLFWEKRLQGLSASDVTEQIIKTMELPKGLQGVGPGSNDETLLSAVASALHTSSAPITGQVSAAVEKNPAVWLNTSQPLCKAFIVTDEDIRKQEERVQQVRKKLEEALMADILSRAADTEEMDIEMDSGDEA
UHRF1 MBD2 ctr: blocks human UHRF1 binding to methylated DNA | Q96T88 | UHRF1 binding to methylated oligo, TR-FRET | inhibition, % at 4.4 µM | hit rate 0.75% among 370,000; in the data active means inhibition above about 21%;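 further: UHRF1 SRA domain binding a hemimethylated CpG hairpin DNA probe; 0% = median of test compound wells and 100% = reference inhibitor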
An asterisk follows results filed as active; ! = not active in a repeat.

SMILES | PRMT1 inh | TDP2 inh | LEDGF integ inh | SIAE primary | MBD2 DNA inh | UHRF1 MBD2 ctr
CCOC(=O)C1(C(=O)OCC)COC(=O)C1CN1Cc2cc3ccccc3nc2C1 (stereo not given) | 23* | -4 | -2 | -3 | 3 | 1
CN1OC[C@@H]2CN(C(=O)CCc3ccccc3)[C@H](c3ccccc3Br)C[C@@H]21 | -4 | 0 | 4 | -1 | -4 | 77*
CCC(C)NC(=O)CSc1ccc(NC(C)=O)cc1 (stereo not given) | 7 | -10 | 1 | -4 | 3 | -1
Cn1nc(C(F)(F)F)c(C#N)c1N1CCN(c2ccccn2)CC1 | -2 | 4 | -1 | -2 | 9 | 23*
CN(Cc1ccccc1F)C(=O)C1C2C=CC3(CN(Cc4ccccc4)C(=O)C13)O2 (stereo not given) | -7 | 8 | -2 | 0 | -1 | 3
Cc1ccc[n+](C2C(c3ccc([N+](=O)[O-])cc3)C(C#N)=C([S-])NC2(O)C2CC2)c1 (stereo not given) | 23* | -2 | 4 | -3 | 9 | 0
COc1cc(/C=C/C(=O)OCC(=O)NC(=O)NC(C)C)ccc1OCC#N | 3 | -3 | 0 | 1 | 1 | -3
COc1ccc(S(=O)(=O)n2cnc(C)c2)cc1 | 1 | 1 | 3 | 1 | 3 | 1
COc1cc(-c2cccc([C@H]3[C@@H]4C=CC[C@@H](C)[C@@H]4C(=O)N3Cc3ccccc3)c2)cc(OC)c1OC | 7 | -8 | 1 | -1 | 6 | 46*
Cc1cnc(C(=O)OCC(=O)N2C(C)CCCC2C)cn1 (stereo not given) | -4 | -1 | -3 | 10 | -1 | 24*
Cc1ccc(S(=O)(=O)Nc2ccc3oc(=O)sc3c2)c(C)c1 | 59* | 1 | -1 | -14 | 2 | -5
O=C(O)c1cc(N/N=C/c2ccc(N3CCOCC3)s2)ccc1Cl | 33* | 15 | 68* | 21* | 43* | 93*
CCOC(=O)C1=C(C)N(c2ccccc2)C(=O)/C1=C\c1ccc(O)c(OC)c1 | 42* | -7 | 0 | 0 | -5 | -4
O=C(CNS(=O)(=O)c1ccc(Cl)s1)N1CCN(c2ccccn2)CC1 | 2 | 11 | -1 | 4 | 4 | -2
CCCCNc1c(-c2ccc(SC3CCCCC3)c(OC)c2)nc2ccc(Cl)cn12 | 2 | 24 | 11 | 5 | 10 | 24*
COC(=O)CSc1nn(-c2ccc(F)cc2)c(=S)s1 | 0 | -8 | -2 | -1 | 6 | 21*
COC(=O)c1c(NC(=O)CCC(=O)O)sc(Cc2ccccc2)c1C | 3 | 15 | -4 | 0 | 1 | -4
COc1ccc(CCN(C)C(=O)CN2C(=O)c3ccccc3S2(=O)=O)cc1OC | -2 | -13 | 3 | -9 | -3 | 7
Cc1cccc(OCCCN2CCC(C(O)(c3ccccc3)c3ccccc3)CC2)c1 | 4 | 3 | -6 | -7 | -4 | 0
CCCCCCCN(C(=O)CCl)c1ccccc1C | 47* | -8 | -2 | 2 | 1 | 5
Cc1nc(NC(=O)COC(=O)[C@@H](NC(=O)c2ccco2)C(C)C)c(Cl)cc1Cl | 8 | 0 | -8 | 9 | -3 | 42*
Cc1ccccc1NC(=O)CCS(=O)(=O)c1ccccc1 | 0 | -2 | -3 | -2 | -3 | 0
O=C(c1cccc(S(=O)(=O)Nc2ccccc2Cl)c1)N1CCCCCC1 | 0 | 4 | -2 | 3 | 2 | 1
Cc1cccc(Nc2ccc([N+](=O)[O-])cc2C(=O)O)c1 | 0 | -20 | 8 | 8 | 5 | 23*
CCS(=O)(=O)N1CCN(c2ccc(S(=O)(=O)N3CCOCC3)cc2)CC1 | 1 | -2 | -3 | -7 | 5 | 31*
SMILES | PRMT1 inh | TDP2 inh | LEDGF integ inh | SIAE primary | MBD2 DNA inh | UHRF1 MBD2 ctr
Cc1ccc(S(=O)(=O)N2CCCC(C(=O)NCCN3CCC(Cc4ccccc4)CC3)C2)cc1 (stereo not given) | 0 | 5 | -2 | -1 | -1 | -2
CCN(CC)c1cccc(OC2=NS(=O)(=O)c3ccccc32)c1 | 5 | -3 | -5 | 31* | -3 | -3
COc1cc(NC(=O)c2cc(C)on2)cc(C(=O)Nc2cccc(C(F)(F)F)c2)c1 | 0 | -1 | 2 | -144 | -3 | 93*!
O=C(Nc1ccc(N2C(=O)CC3(CCCCC3)C2=O)c(Cl)c1)c1ccccn1 | -1 | -1 | -2 | 4 | -3 | 2
N#Cc1ccc(OCC(=O)NC2=NCCS2)cc1 | 27* | -3 | -4 | 3 | 0 | 2
COc1cccc(NC(=S)N(CCN(C)C)Cc2cccs2)c1 | -3 | -1 | 1 | 0 | 8 | 21*
Cn1c(N)c(-c2nc3cccnc3n2C)sc1=S | 6 | -5 | 0 | 11 | 4 | 24*
COc1ccc(OC)c(NC(=O)CSc2ncnc3sc(C)cc23)c1 | 23* | 4 | -3 | 8 | -1 | 2
CC1=C(C(=O)N(C)C)CC(CC(=O)NCc2cccs2)C(=O)N1Cc1ccc(F)cc1 (stereo not given) | -2 | 10 | -1 | 4 | 8 | 24*
CC1=C(C#N)c2nc(N)c(C#N)c(C)c2/C1=C\c1ccc(-c2ccccc2C(=O)O)o1 | 15 | 6 | 10 | 11 | 0 | 15
COc1ccc(OCCCC(=O)OC(C)C(=O)Nc2ccc(S(N)(=O)=O)cc2)cc1 (stereo not given) | -2 | -7 | 35* | -1 | 3 | 3
COC(=O)Nc1cc(C(=O)c2ccc(Cl)cc2Cl)c[nH]1 | 24* | -10 | -6 | -18 | -3 | -1
CCOc1ccccc1NC(=O)CN(c1cc(C)cc(C)c1)S(=O)(=O)c1c(C)noc1C | -3 | 6 | -2 | 0 | 0 | 27*
O=C(NCc1ccccc1)[C@@H]1CCCN1C(=O)[C@H]1CCCN1C(=O)c1cccc2ccccc12 | 4 | 0 | -2 | 5 | -10 | -2
COc1ccc(S[C@]2(C(=O)N3CCN(c4ncccn4)CC3)CC(=O)N(S(=O)(=O)c3ccc(F)cc3)[C@@H]2c2ccc(OC)cc2)cc1 | 6 | -3 | 3 | -4 | -3 | 5
COC(=O)[C@@]1(Cc2ccc(F)cc2)[C@H]2c3cc(C(=O)N(C)C)n(Cc4ccc(C)o4)c3C[C@H]2CN1C(=O)c1ccccc1 | 22* | -2 | 2 | -2 | -2 | -1
O=C(N/N=C/c1ccc(Cl)cc1)C(=O)N1CCCCCC1 | -2 | 12 | 0 | 3 | 0 | 27*
COc1cc(/C=N/N=C2/C(=O)Nc3ccccc32)ccc1O | 2 | 1 | -6 | -11 | -3 | -13
CCOC(=O)[C@]12CCCC3=C1N(CCC3)C(=O)[C@@H](CC(=O)NCCc1ccccc1OC)C2 | -2 | 9 | -1 | 3 | 9 | -3
Cn1cnc([N+](=O)[O-])c1NC(C)(C)C | 4 | 6 | 1 | -1 | 2 | 1
